Experimental data taken from ChEMBL document CHEMBL1157608, “The discovery of 4-{1-[({2,5-dimethyl-4-[4-(trifluoromethyl)benzyl]-3-thienyl}carbonyl)amino]cyclopropyl}benzoic acid (MK-2894), a potent and selective prostaglandin E2 subtype 4 receptor antagonist” (J Med Chem, 2010).

How the values were obtained:
[1] = biological target: T1, Prostaglandin E2 receptor EP1 subtype (Rattus norvegicus, UniProt P70597); assay: Displacement of [3H]PGE2 from rat EP1 receptor expressed in HEK293-EBNA cells by scintillation counting; format: cell-based
T1 sequence (P70597 whole entry): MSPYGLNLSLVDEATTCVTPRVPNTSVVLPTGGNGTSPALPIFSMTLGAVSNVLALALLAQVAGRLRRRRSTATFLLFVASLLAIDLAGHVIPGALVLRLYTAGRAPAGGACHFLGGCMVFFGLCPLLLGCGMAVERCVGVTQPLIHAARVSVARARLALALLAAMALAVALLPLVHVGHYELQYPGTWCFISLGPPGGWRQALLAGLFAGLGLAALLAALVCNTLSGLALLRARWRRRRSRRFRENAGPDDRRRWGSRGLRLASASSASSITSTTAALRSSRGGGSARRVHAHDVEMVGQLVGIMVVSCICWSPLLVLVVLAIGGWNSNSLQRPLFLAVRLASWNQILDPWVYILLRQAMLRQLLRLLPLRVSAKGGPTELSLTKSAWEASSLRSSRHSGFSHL
In short: (§1)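 Radioligand binding on membranes from HEK 293(EBNA) clonal lines overexpressing each prostanoid receptor, using the respective 3H-prostaglandin or thromboxane ligand; EP4 binding also run with 10% human serum; Ki as means of at least three experiments (rEP2, rEP3 n = 1).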

[2] = biological target: Prostaglandin E2 receptor EP2 subtype (Rattus norvegicus, UniProt Q62928); assay: Displacement of [3H]PGE2 from rat EP2 receptor expressed in HEK293-EBNA cells by scintillation counting; format: cell-based; in short: as §1
Prostaglandin E2 receptor EP2 subtype, sequence (Q62928 whole entry): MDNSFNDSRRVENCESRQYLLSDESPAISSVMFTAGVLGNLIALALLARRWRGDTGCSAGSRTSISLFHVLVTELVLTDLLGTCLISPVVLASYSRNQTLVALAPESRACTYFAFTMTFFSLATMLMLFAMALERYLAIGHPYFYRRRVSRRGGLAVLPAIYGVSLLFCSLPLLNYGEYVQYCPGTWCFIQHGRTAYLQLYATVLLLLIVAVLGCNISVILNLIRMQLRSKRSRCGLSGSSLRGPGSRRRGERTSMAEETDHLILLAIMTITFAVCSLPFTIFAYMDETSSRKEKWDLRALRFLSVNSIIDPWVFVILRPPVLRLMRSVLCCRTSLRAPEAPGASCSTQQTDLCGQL

[3] = test system: Rattus norvegicus; assay: Plasma concentration in complete Freund's adjuvant-induced Sprague-Dawley rat inflammatory pain model at 0.1 mg/kg/day, po; format: ADME, organism-based; set-up: route oral; settings: in vivo
In short: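 Adjuvant-induced arthritis in rats: CFA injected into primary paw on day 0; oral dosing in 0.5% methocel once daily for 9 days starting day 9; secondary paw swelling measured; plasma levels taken 24 h after final dose; n = 7/group; 1-way ANOVA/Dunnett's vs vehicle.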

[4] = Volume of distribution at steady state in C57BL/6 mouse at 20 mg/kg, po and 5 mg/kg, iv; format: ADME, organism-based; settings: in vivo, read-out: Vdss
In short: (§2)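 Overnight-fasted animals dosed po in 0.5% methocel or iv in 60% PEG 200; plasma from serial blood samples stored at -10 °C, protein-precipitated with equal volume acetonitrile/0.1% formic acid, analysed by LC/MS/MS with internal standard against spiked blank-plasma standards; Cmax from po data, half-life from iv data.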

[5] = Oral bioavailability in Beagle dog at 5 mg/kg; format: ADME, organism-based, Canis lupus familiaris; settings: in vivo; in short: as §2

In the case of `Cc1sc(C)c(C(=O)NC2(c3ccc(C(=O)O)cc3)CC2)c1Cc1ccc(C(F)(F)F)cc1`, the Ki [1] is reported as > 29 µM, the Ki [2] is reported as 7.2 µM and the concentration [3] is reported as 4 nM. The Vd [4] was 7.6 L/kg and the bioavailability [5] was 32%.
